This is a sample that favours compounds with a hit; in the whole collection about 5.1% have one here.
STAT3 act: activators of IL-6 induced STAT3 signaling. 190,000 tested, 0.91% active. activation (% of control), % at 5.6 µM. U3A cells, IL-6 STAT3-luciferase reporter, luminescence; 100% = signal with IL-6 EC80 alone. AID 871;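 active means activation above the screen-wide mean of compound activation plus 3 SD, cut at about 130% in these data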
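Test system: STAT3-luciferase reporter U3A cells; Detection: reporter luminescence signal; Times: 1 h compound pre-exposure, 6 h IL-6 stimulation, 37 °C; Benchmarks: IL-6-only high control; Also added: IL-6 stimulus at 33 ng/mL final.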
NF-kB neuron act: compounds increasing NF-kB expression in human neuronal cells; fold change at 12.5 µM; 190,000 tested, 1.6% active; NF-kB reporter expression; stronger effect = higher value; in the data active means fold change above about 3.3
STAT3 blocker: inhibitors of IL-6 induced STAT3 signaling; inhibition, % at 5.5 µM; AID 862; 190,000 tested, 0.89% active; U3A cells, IL-6 STAT3-luciferase reporter, luminescence; host cell line lacks STAT1;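 active means inhibition above the mean inhibition across all screened compounds plus 3 SD, cut at about 44% in these data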
STAT1 activator: STAT1 signaling activation; NIH 3T3 STAT1-luciferase reporter, IFN-gamma, luminescence; 100% = IFN-gamma alone, no compound; activation (% of control), % at 5.5 µM; 200,000 tested, 2.6% active; AID 932;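 active means activation above the screen-wide mean activation plus 3 SD, cut at about 130% in these data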
STAT1 blocker: inhibitors of IFN-gamma induced STAT1 signaling; NIH 3T3 STAT1-luciferase reporter, luminescence; inhibition, % at 5.5 µM; 200,000 tested, 0.35% active;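 active means inhibition above a set limit, the mean inhibition across all tested compounds plus 3 SD, cut at about 34% in these data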
APP 5'UTR act: activates APP 5'UTR luciferase reporter. SH-SY5Y APP 5'UTR luciferase reporter, luminescence; zero percent = DMSO vehicle wells. activation, % at 2 µM. 190,000 tested, 1% active. AID 1276;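 active means activation above a set limit, based on mean plus 3 SD of controls, cut at about 140% in these data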
A number is an active result; - = inactive; . = not tested or not shown.

SMILES	STAT3 act	NF-kB neuron act	STAT3 blocker	STAT1 activator	STAT1 blocker	APP 5'UTR act
O=C(Nc1nnc(Cc2ccccc2)s1)c1cccs1	-	-	-	-	-	-
O=C(Nc1ccc2c(c1)CCC2)c1cnc(Cl)c(Cl)c1	-	3.82	-	134.9	-	149.0
Cc1cc(C)n2nc(-c3ccccc3)cc2n1	-	3.67	-	141.7	-	-
CCCCC1(C)OC(=O)C(=Cc2ccc(N(CC)CC)cc2)C(=O)O1 (stereo not drawn)	-	-	-	-	-	-
O=C(NCC1COc2ccccc2O1)c1ccc(Cl)cc1 (stereo not drawn)	-	-	-	140	-	-
COc1ccc2sc(NC(=O)c3ccco3)nc2c1	-	-	84	-	38	-
CN(C(=O)CC1C(=O)NCCN1Cc1ccoc1)C1CCOCC1 (stereo not drawn)	-	.	-	-	-	-
CC(C)[C@H](NS(=O)(=O)c1ccccc1)C(=O)OCC(=O)NC(=O)c1cccn1C	-	-	-	-	-	-
Cc1ccc(NC(=O)c2cc3nc(C)cc(C)n3n2)cc1	-	4.2	-	142.1	-	146.3
Cc1ccc(C)c(NC(=O)CCC(=O)N/N=C/c2ccc3c(c2)OCO3)c1	-	-	-	-	-	-
CCOc1cc(/C=C2/NC(=O)N(Cc3ccccc3F)C2=O)ccc1O	-	5.9	-	-	-	-
COc1ccccc1Cn1c(-c2ccco2)nc2nc3ccccc3nc21	-	.	-	-	-	-
COc1ccc(OC)c(Cc2nnc(CCC(=O)N3CCCCC3)o2)c1	-	-	-	131.8	-	-
O=C(Nc1ccc2c(c1)CCC2)c1ccc(Cl)nc1	137.1	4	-	162.9	-	-
CCCCCCCCS(=O)c1sc2nc(C)cc(C)c2c1N (stereo not drawn)	-	-	-	-	-	-
CCOC(=O)N1CCN(C(=O)CSc2ccc3nnc(-c4ccccn4)n3n2)CC1	-	-	-	-	-	-
c1ccc(SCc2nc3ccccc3[nH]2)cc1	-	-	-	-	-	-
Cc1nnc(SCc2cnc(-c3ccc(C(C)C)cc3)s2)n1C	-	5.69	65.2	-	37.0	151.5
COc1ccc2[nH]c(=O)c(CN(CC3CCCO3)C(=S)Nc3ccc(C)cc3)cc2c1 (stereo not drawn)	-	-	-	-	-	-
N#Cc1cnc2sc3ccccc3n2c1=N	-	-	-	130	-	-
O=C(CNS(=O)(=O)c1cccc(Cl)c1)Nc1ccc(-c2nc3ccccc3s2)cc1	-	-	-	145	-	-
CNC(=O)/C(C#N)=C/c1ccc(-c2ccc(Cl)cc2)o1	-	-	-	142	-	-
CC(C)Nc1ncnc2c1cnn2-c1ccccc1	-	4	-	136	-	-
CCCCCn1cnc2sc(-c3ccccc3)cc2c1=O	-	4.8	-	149	-	-
CCOC(=O)/C=c1\s/c(=C(\C#N)C(=O)NC)n(-c2ccccc2)c1=O	-	-	-	-	-	-
SMILES	STAT3 act	NF-kB neuron act	STAT3 blocker	STAT1 activator	STAT1 blocker	APP 5'UTR act
COC(=O)c1sc(S(=O)(=O)Nc2ccc(C)cc2)c(C(=O)OC)c1C	-	-	-	-	-	-
CC(C)(C)n1ncc2c(=O)n(CC(=O)NCc3ccccc3)cnc21	-	-	-	149	-	168
CSc1ncccc1C(=O)OCc1ccc(C#N)cc1	-	-	-	-	-	-
COc1cc2c(cc1OC)C(C(=O)Nc1ccccc1N1CCN(C)CC1)C1c3ccccc3CCN1C2=O (stereo not drawn)	-	-	-	-	-	-
CCc1ccc(NC(=S)NC2CC3CCCC(C2)N3Cc2cccs2)cc1 (stereo not drawn)	-	-	-	-	-	-
CC(=O)/C(N=Nc1ccc2c(c1)OCO2)=C(\C)O	-	-	-	138	-	-
CO/N=C/c1ccc(N2CCCC2)c([N+](=O)[O-])c1	-	-	-	129.6	-	-
COc1ccc(CN=C2NC(=O)CC(C(=O)Nc3ccc(Cl)cc3)S2)cc1 (stereo not drawn)	-	-	-	-	-	-
Cc1cc(C)n2nc(C(=O)NCc3ccccc3)cc2n1	-	-	-	-	-	-
Cc1ccc(-c2cc3nc(C)cc(C)n3n2)cc1	151.6	5.12	-	134.5	-	171.1
O=C(c1ccco1)N1CCN(S(=O)(=O)c2ccc(Br)s2)CC1	-	-	-	-	-	-
COc1cccc(/C=N/Nc2ccc(C(=O)O)cc2)c1O	-	-	100	-	91	-
NC(=O)c1ccsc1NC(=O)c1cc(=O)c2ccccc2o1	-	-	-	138	-	-
Cn1cccc1/C=C(/C#N)C(N)=S	-	-	-	-	-	-
O=C(Nc1cccnc1)c1ccc(C(=O)Nc2cccnc2)cc1	-	-	-	-	-	-
Cc1c(C(=O)OCC(=O)N2c3ccccc3CC2C)oc2ccccc12 (stereo not drawn)	-	-	-	-	-	-
O=c1cc(CN2CCCc3ccccc32)nc2sccn12	-	-	-	-	-	-
Cc1nonc1C(=O)N/N=C/c1ccncc1	-	-	-	140	-	-
COc1ccc(OC)c2sc(N3CCc4ccccc4C3)nc12	-	-	-	-	-	-
N#C/C(=N\Nc1ccc(S(=O)(=O)N2CCCCCC2)cc1)C(N)=S	-	-	-	-	-	-
CCOc1c(Cl)cc(Cl)cc1CNCCNCCO	-	-	-	-	-	-
O=C(c1ccc(COc2ccccc2Cl)o1)N1CCCC1	-	-	-	-	35	-
COc1ccc2cc(C(=O)N3CCOCC3)sc(=O)c2c1OC	-	-	-	-	-	-
O=C(Nc1cc(C(F)(F)F)ccc1N1CCCCC1)c1ccco1	-	-	-	-	-	-
Cc1cccnc1NC(=O)Cn1nc([N+](=O)[O-])cc1C	-	-	-	-	-	-
SMILES	STAT3 act	NF-kB neuron act	STAT3 blocker	STAT1 activator	STAT1 blocker	APP 5'UTR act
Cc1ccc2nc(SCC(=O)Nc3cc(C(F)(F)F)ccc3N3CCOCC3)[nH]c2c1	-	3.57	-	-	-	-
Cc1ccc(NC(=O)c2cc(C)n(-c3ccccc3)c2C)cc1	-	-	88	-	39	-
O=C(Nc1cc(C(F)(F)F)ccc1N1CCOCC1)c1ccc2ccccc2n1	133.7	-	-	-	-	-
O=C(/C=C/c1ccccc1)c1ccccn1	-	-	-	-	-	-
CN1CCN(C(=S)c2ccc(-c3cccc(Cl)c3Cl)o2)CC1	-	-	-	144	-	-
COCCn1nnnc1C(c1cccc(C(F)(F)F)c1)N1CCOCC1 (stereo not drawn)	-	-	-	-	-	-
CSc1nc2ccc(S(=O)(=O)N3CCOCC3)cc2s1	135	-	-	-	-	-
O=C(Nc1ccc2c(c1)OCCO2)c1ccco1	-	-	-	-	-	-
Cc1ccc2nc(-c3ccc(N4C(=N)SC5CS(=O)(=O)CC54)cc3)sc2c1 (stereo not drawn)	-	-	-	130	-	-
Cc1cc(C)cc(OCC(=O)OCC(=O)c2ccc3c(c2)NC(=O)CO3)c1	-	3.6	-	-	-	.
